Calls of active or inactive are those of the source. The calls are words filed in the database; no cut-off is given here.
Assays:
[1] = system: Mycobacterium tuberculosis; assay: Antitubercular activity against Mycobacterium tuberculosis H37Rv ATCC 27294 assessed as reduction in microbial growth under GAST/Fe medium after 1 week by two fold serial dilution method; assay type: functional; settings: H37Rv ATCC 27294, 168 h, time 1 weeks
How it was run: (§1)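 M. tuberculosis H37Rv grown to OD650nm 0.2-0.3 and diluted 1000-fold; about 1× 10^4 bacteria per well. Compounds taken from DMSO stocks and 2-fold serially diluted, in duplicate. Incubated 37 °C for 1 week, read by inverted mirror. MIC = lowest concentration giving complete growth inhibition. Isoniazid positive control, DMSO negative control. Media: GAST/Fe pH 6.6 or 7H9/glucose/casitone/Tyloxapol.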

[2] = system: Mycobacterium tuberculosis; assay: Antitubercular activity against Mycobacterium tuberculosis H37Rv ATCC 27294 assessed as reduction in microbial growth under 7H9/glucose medium after 1 week by two fold serial dilution method; assay type: functional; settings: H37Rv ATCC 27294, 168 h, time 1 weeks; how it was run: as §1
[3] = Cytotoxicity against human MRC5 cells assessed as reduction in cell viability after 24 hrs by NRU assay; assay type: cell-based
[4] = system: Mycobacterium tuberculosis; assay: Inhibition of wild-type Mycobacterium tuberculosis thymidylate kinase expressed in Escherichia coli BLi5 competent cells at 0.2 mM using dTMP as substrate by lactate dehydrogenase, pyruvate kinase and nucleoside diphosphate kinase coupled spectrophotometric method
How it was run: (§2)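 Purified MtbTMPK in a coupled spectrophotometric assay. Substrates fixed at dTMP 0.05 mM and ATP 0.5 mM. Compounds in DMSO, serially diluted; IC50 calculated, or no inhibition recorded at 0.2 mM.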

[5] = Inhibition of wild-type Mycobacterium tuberculosis thymidylate kinase expressed in Escherichia coli BLi5 competent cells using dTMP as substrate by lactate dehydrogenase, pyruvate kinase and nucleoside diphosphate kinase coupled spectrophotometric method; how it was run: as §2
[6] = Selectivity index, ratio of CC50 for human MRC5 cells to ratio of MIC99 for antitubercular activity against Mycobacterium tuberculosis H37Rv ATCC 27294 assessed as reduction in microbial growth under GAST/Fe medium; assay type: toxicity; settings: read-out: Selectivity Index
[7] = Selectivity index, ratio of CC50 for human MRC5 cells to ratio of MIC99 for antitubercular activity against Mycobacterium tuberculosis H37Rv ATCC 27294 assessed as reduction in microbial growth under 7H9/glucose medium; assay type: toxicity; settings: read-out: Selectivity Index

SMILES	MIC99 [1]	MIC99 [2]	CC50 at 24 h [3]	inhibition [4]	IC50 [5]	selectivity ratio [6]	selectivity ratio [7]
CS(=O)(=O)c1c(-c2ccccc2Cl)c[nH]c(=O)c1C#N	> 50 µM	37 µM	> 64 µM	–	–	–	–
C[S+]([O-])c1c(-c2cccc(Oc3ccccc3)c2)c[nH]c(=O)c1C#N (centres undefined)	–	37 µM	32 µM	inactive	–	–	–
C[S+]([O-])c1c(-c2ccc(Oc3ccc(Cl)c(Cl)c3)cc2)c[nH]c(=O)c1C#N (centres undefined)	19 µM	9.4 µM	28 µM	–	–	–	–
COc1ccc(-c2c[nH]c(=O)c(C#N)c2[S+](C)[O-])cc1 (centres undefined)	> 100 µM	> 100 µM	> 64 µM	–	–	–	–
C[S+]([O-])c1c(-c2ccccc2Cl)c[nH]c(=O)c1C#N (centres undefined)	37 µM	12.5 µM	> 64 µM	–	–	–	–
C[S+]([O-])c1c(-c2ccc(Oc3ccc(Cl)cc3)cc2)c[nH]c(=O)c1C#N (centres undefined)	9.4 µM	9.4 µM	25 µM	–	–	–	–
C[S+]([O-])c1c(-c2ccc(Cl)c(Cl)c2)c[nH]c(=O)c1C(N)=O (centres undefined)	≥ 50 µM	50 µM	16 µM	–	–	–	–
C[S+]([O-])c1c(-c2cccc(OCc3ccc(Cl)c(Cl)c3)c2)c[nH]c(=O)c1C#N (centres undefined)	9.4 µM	9.4 µM	> 64 µM	–	–	–	–
C[S+]([O-])c1c(-c2ccc(OCc3ccccc3)cc2)c[nH]c(=O)c1C#N (centres undefined)	4.7 µM	9.4 µM	25 µM	–	–	–	–
Cc1ccc(Oc2cccc(-c3c[nH]c(=O)c(C#N)c3[S+](C)[O-])c2)cc1 (centres undefined)	6.25 µM	25 µM	30 µM	–	–	–	–
C[S+]([O-])c1c(-c2ccc(C(F)(F)F)cc2)c[nH]c(=O)c1C#N (centres undefined)	19 µM	37 µM	> 64 µM	–	–	–	–
C[S+]([O-])c1c(-c2ccc(Oc3ccccc3)cc2)c[nH]c(=O)c1C#N (centres undefined)	3.13 µM	25 µM	> 64 µM	inactive	–	–	–
C[S+]([O-])c1c(-c2ccccc2)c[nH]c(=O)c1C#N (centres undefined)	37 µM	25 µM	> 64 µM	inactive	–	–	–
COc1ccc(Oc2ccc(-c3c[nH]c(=O)c(C#N)c3[S+](C)[O-])cc2)cc1 (centres undefined)	9.4 µM	19 µM	23 µM	–	–	–	–
C[S+]([O-])c1c(-c2cccc(OCc3ccc(Cl)cc3)c2)c[nH]c(=O)c1C#N (centres undefined)	9.4 µM	9.4 µM	31 µM	–	–	–	–
C[S+]([O-])c1c(-c2ccc(Br)cc2)c[nH]c(=O)c1C#N (centres undefined)	19 µM	12.5 µM	> 64 µM	–	–	–	–
C[S+]([O-])c1c(-c2cccc(Oc3ccc(Cl)cc3)c2)c[nH]c(=O)c1C#N (centres undefined)	9.5 µM	12.5 µM	24 µM	–	–	–	–
CS(=O)(=O)c1c(-c2ccc(Cl)c(Cl)c2)c[nH]c(=O)c1C(N)=O	19 µM	–	> 64 µM	–	–	–	–

SMILES	MIC99 [1]	MIC99 [2]	CC50 at 24 h [3]	inhibition [4]	IC50 [5]	selectivity ratio [6]	selectivity ratio [7]
C[S+]([O-])c1c(-c2cccc(OCc3ccccc3[N+](=O)[O-])c2)c[nH]c(=O)c1C#N (centres undefined)	19 µM	37 µM	64 µM	–	–	–	–
C[S+]([O-])c1c(-c2cccc(Cl)c2)c[nH]c(=O)c1C#N (centres undefined)	37 µM	19 µM	> 64 µM	–	–	–	–
C[S+]([O-])c1c(-c2cccc(Oc3ccc(Cl)c(Cl)c3)c2)c[nH]c(=O)c1C#N (centres undefined)	19 µM	12.5 µM	8 µM	–	–	–	–
C[S+]([O-])c1c(-c2cccc(OCc3ccccc3Cl)c2)c[nH]c(=O)c1C#N (centres undefined)	4.7 µM	9.4 µM	25 µM	–	–	–	–
C[S+]([O-])c1cc(-c2cccc(Br)c2)[nH]c(=O)c1C#N (centres undefined)	19 µM	19 µM	–	–	28 µM	–	–
CSc1c(-c2ccccc2)c[nH]c(=O)c1C#N	≥ 100 µM	100 µM	64 µM	–	206 µM	–	–
C[S+]([O-])c1c(-c2ccc(-c3ccccc3)cc2)c[nH]c(=O)c1C#N (centres undefined)	2.3 µM	1.2 µM	> 64 µM	–	–	27.8	50
C[S+]([O-])c1c(-c2ccc(Cl)cc2)c[nH]c(=O)c1C#N (centres undefined)	25 µM	19 µM	> 64 µM	–	–	–	–
C[S+]([O-])c1c(-c2cccc(OCc3cccc(Cl)c3)c2)c[nH]c(=O)c1C#N (centres undefined)	9.4 µM	9.4 µM	> 64 µM	–	–	–	–
C[S+]([O-])c1c(-c2ccc(Cl)c(Cl)c2)c[nH]c(=O)c1C#N (centres undefined)	12.5 µM	19 µM	> 64 µM	–	–	–	–
C[S+]([O-])c1c(-c2cccc(OCc3ccccc3)c2)c[nH]c(=O)c1C#N (centres undefined)	6.25 µM	19 µM	25 µM	–	–	–	–
COc1ccc(Oc2cccc(-c3c[nH]c(=O)c(C#N)c3[S+](C)[O-])c2)cc1 (centres undefined)	6.25 µM	25 µM	30 µM	–	–	–	–
CS(=O)(=O)c1c(-c2cccc(Cl)c2)c[nH]c(=O)c1C#N	> 50 µM	> 50 µM	> 64 µM	–	–	–	–
CS(=O)(=O)c1c(-c2ccc(C(F)(F)F)cc2)c[nH]c(=O)c1C#N	> 50 µM	> 50 µM	> 64 µM	–	–	–	–
Cc1ccc(Oc2ccc(-c3c[nH]c(=O)c(C#N)c3[S+](C)[O-])cc2)cc1 (centres undefined)	4.7 µM	9.4 µM	28 µM	–	–	–	–
C[S+]([O-])c1c(-c2ccccc2Oc2ccccc2)c[nH]c(=O)c1C#N (centres undefined)	9.4 µM	50 µM	30 µM	inactive	–	–	–
NNC(=O)c1ccncc1 [ISONIAZID]	0.2 µM	0.15 µM	–	–	–	–	–
